Measured values from EPA's CvTdb concentration-time database.

What was measured:
Rat [1] = test: concentration in plasma after dosing; conditions: dosed: 2-Hydroxy-4-methoxybenzophenone, 8 mg/kg, iv, Female, F344
Rat [2] = test: concentration in plasma after dosing; conditions: dosed: 2-Hydroxy-4-methoxybenzophenone, 250 mg/kg, oral, Female, F344
Rat [3] = test: concentration in plasma after dosing; conditions: dosed: 2-Hydroxy-4-methoxybenzophenone, 8 mg/kg, iv, Male, F344
Rat [4] = test: concentration in plasma after dosing; conditions: dosed: 2-Hydroxy-4-methoxybenzophenone, 250 mg/kg, oral, Male, F344
Rat [5] = test: concentration in plasma after dosing; conditions: dosed: 2-Hydroxy-4-methoxybenzophenone, 100 mg/kg, oral, Male, F344
Rat [6] = test: concentration in plasma after dosing; conditions: 6 h; dosed: 2-Hydroxy-4-methoxybenzophenone; 500 mg/kg; oral; Male; F344
Rat [7] = test: concentration in plasma after dosing; conditions: dosed: 2-Hydroxy-4-methoxybenzophenone, 8 mg/kg, iv, Female, F344; remark: listed apart in the source
Rat [8] = test: concentration in plasma after dosing; conditions: 0.5 h; dosed: Nitrite; 40 mg/kg; oral; Female; F344
Rat [9] = test: concentration in plasma after dosing; conditions: dosed: Nitrite, 80 mg/kg, oral, Female, F344
Rat [10] = test: concentration in kidney after dosing; conditions: 1 h; dosed: Fluorotelomer alcohol 8+2; 24 mg/kg; oral; Male; Harlan Sprague Dawley
Rat [11] = test: concentration in liver after dosing; conditions: 12 h; dosed: Fluorotelomer alcohol 8+2; 24 mg/kg; oral; Male; Harlan Sprague Dawley
Rat [12] = test: concentration in kidney after dosing; conditions: 6 h; dosed: Perfluorooctanoic acid; 80 mg/kg; oral; Female; Harlan Sprague Dawley
Rat [13] = test: concentration in kidney after dosing; conditions: 3 h; dosed: Perfluorooctanoic acid; 12 mg/kg; oral; Male; Harlan Sprague Dawley
Rat [14] = test: concentration in liver after dosing; conditions: 3 h; dosed: Fluorotelomer alcohol 8+2; 80 mg/kg; oral; Female; Harlan Sprague Dawley
Rat [15] = test: concentration in plasma after dosing; conditions: 192 h; dosed: 678-39-7; 12 mg/kg; iv; Male; F344
Rat [16] = test: concentration in plasma after dosing; conditions: dosed: Potassium Perfluorobutane Sulfonate, 4 mg/kg, iv, Male, F344
mouse = test: concentration in blood after dosing; conditions: dosed: benzo[a]pyrene, 15 mg/kg, oral, C57BL/6J
In short: (§1)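 Points were largely digitised from plot screenshots with WebPlotDigitizer or otherwise copied from tables, and they remain in the units each source reported. They come from published in vivo toxicokinetic studies and two structured collections. Sampling and analytical methods follow each source and were often not reported.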

monkey = test: concentration in blood after dosing; conditions: dosed: methanol, inhalation, duration: 6 hr, male, Macaca mulatta
In short: as §1

human = test: concentration in blood after dosing
In short: as §1

COc1ccc(C(=O)c2ccccc2)c(O)c1 [2-Hydroxy-4-methoxybenzophenone]
Conditions	concentration in plasma [ng/mL]
Rat [1], 0.25 h	1800
Rat [1], 4 h	38.7
Rat [2], 3 h	81.6
Rat [2], 10 min	13
Rat [3], 0.25 h	2370
Rat [3], 2 h	113
Rat [4], 3 h	71.3
Rat [4], 10 min	35.9
Rat [5], 3 h	21.2
Rat [5], 10 min	17.3
Rat [7], 2 h	111
Rat [7], 10 min	2560

Conditions	concentration in plasma [ng/mL]
Rat [6]	293

O=N[O-] [Nitrite]
Conditions	concentration in plasma [ng/mL]
Rat [8]	6500

Rat [9]
Conditions	concentration in plasma [ng/mL]
6 h	1700
10 min	10800

O=C(O)C(F)(F)C(F)(F)C(F)(F)C(F)(F)C(F)(F)C(F)(F)C(F)(F)F [Perfluorooctanoic acid]
Conditions	concentration in kidney [ng/g]	concentration in liver [ng/g]	concentration in plasma [ng/mL]
Rat [10]	175	–	–
Rat [11]	–	1700	–
Rat [12]	178000	–	–
Rat [13]	23700	–	–
Rat [14]	–	2300	–
Rat [15]	–	–	310

O=S(=O)([O-])C(F)(F)C(F)(F)C(F)(F)C(F)(F)F.[K+] [Potassium Perfluorobutane Sulfonate]
Rat [16]
Conditions	concentration in plasma [ng/mL]
0.25 h	26000
6 h	7280

c1ccc2c(c1)cc1ccc3cccc4ccc2c1c34 [benzo[a]pyrene]
mouse
Conditions	concentration in blood [ng/mL]
0.4576 h	68.9
0.4733 h	61
0.9942 h	148
1.01 h	190
1.436 h	196
1.452 h	276
1.957 h	239
1.989 h	253
3.014 h	282
3.046 h	85
4.04 h	258
4.072 h	15.5
4.94 h	8.52
5.934 h	6.45
6.013 h	252
9.028 h	65.1
11.99 h	18.4
14.99 h	6.86

CO [methanol]
monkey
Conditions	concentration in blood [ng/mL]
0.5142 h, 2000 ppm	54500
0.5644 h, 1200 ppm	35700
1.044 h, 1200 ppm	31200
1.066 h, 2000 ppm	52700
1.558 h, 1200 ppm	31400
1.603 h, 2000 ppm	47700
2.036 h, 1200 ppm	27700
2.065 h, 2000 ppm	39000
3.014 h, 1200 ppm	21100
3.019 h, 2000 ppm	40300
4.525 h, 1200 ppm	14300
4.556 h, 2000 ppm	24100
6.067 h, 2000 ppm	16300
6.073 h, 1200 ppm	10300
8.074 h, 2000 ppm	9200
8.076 h, 1200 ppm	7660
10 h, 1200 ppm	7870
10.06 h, 2000 ppm	7580
97 s, 1200 ppm	38600
101 s, 2000 ppm	65800

CC(C)(C)O [tert-butyl alcohol]
human, inhalation, duration: 4 hr
Conditions	concentration in blood [nM]
1.944 h, dosed: methyl tert-butyl ether, 4.5 ppm	1930
1.995 h, dosed: methyl tert-butyl ether, 38.7 ppm	22200
2.028 h, dosed: ethyl tert-butyl ether, 40.6 ppm	12800
2.045 h, dosed: ethyl tert-butyl ether, 4.5 ppm	1690
3.934 h, dosed: methyl tert-butyl ether, 4.5 ppm	1730
3.985 h, dosed: methyl tert-butyl ether, 38.7 ppm	17800
4.023 h, dosed: ethyl tert-butyl ether, 4.5 ppm	1620
4.023 h, dosed: ethyl tert-butyl ether, 40.6 ppm	11000
5.95 h, dosed: methyl tert-butyl ether, 4.5 ppm	1580
6.001 h, dosed: methyl tert-butyl ether, 38.7 ppm	12500
6.034 h, dosed: ethyl tert-butyl ether, 4.5 ppm	1170
6.034 h, dosed: ethyl tert-butyl ether, 40.6 ppm	9280
7.952 h, dosed: methyl tert-butyl ether, 4.5 ppm	917
7.96 h, dosed: ethyl tert-butyl ether, 4.5 ppm	1100
7.977 h, dosed: ethyl tert-butyl ether, 40.6 ppm	8400
8.017 h, dosed: methyl tert-butyl ether, 38.7 ppm	10000
9.972 h, dosed: ethyl tert-butyl ether, 4.5 ppm	771
9.972 h, dosed: ethyl tert-butyl ether, 40.6 ppm	6190
10.03 h, dosed: methyl tert-butyl ether, 38.7 ppm	8310
11.93 h, dosed: ethyl tert-butyl ether, 4.5 ppm	905
11.98 h, dosed: ethyl tert-butyl ether, 40.6 ppm	5880
12.05 h, dosed: methyl tert-butyl ether, 38.7 ppm	5730
18 s, dosed: methyl tert-butyl ether, 4.5 ppm	2660
20 s, dosed: methyl tert-butyl ether, 38.7 ppm	21800
23.91 h, dosed: ethyl tert-butyl ether, 40.6 ppm	2670
23.99 h, dosed: methyl tert-butyl ether, 38.7 ppm	1140
61 s, dosed: ethyl tert-butyl ether, 4.5 ppm	1870
61 s, dosed: ethyl tert-butyl ether, 40.6 ppm	14300

human, dosed: methyl tert-butyl ether, oral
Conditions	concentration in blood [nM]
0.9669 h, 5 mg	463
1.015 h, 15 mg	1880
1.979 h, 15 mg	1700
1.982 h, 5 mg	430
2.968 h, 15 mg	1580
2.972 h, 5 mg	391
3.958 h, 15 mg	1510
3.961 h, 5 mg	370
5.915 h, 5 mg	318
5.962 h, 15 mg	1230
7.92 h, 5 mg	290
7.966 h, 15 mg	983
9.925 h, 5 mg	236
9.97 h, 15 mg	937
11.95 h, 15 mg	806
12.01 h, 5 mg	199
23.95 h, 15 mg	268
23.99 h, 5 mg	53.5
